Source: PubChem (several laboratories)
Lung fibro prol – antiproliferative effect on LL 47 fibroblasts – human, LL 47 cells, CellTiter-Glo luminescence, primary screen. viability, % at 10 µM. LL 47 human lung fibroblast viability, ATP luminescence; stronger effect = lower value. 85,000 compounds, 1.1% hits;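 active = viability at or below 50% in the single dose screen; inactive = viability above 50%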;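 note: compound exposure lasted 72 h before the ATP readout; 100% = median luminescence of untreated cell-only wells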
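Material: human LL 47 lung fibroblast cells; quantity: 1,150 cells/well; medium: IMEM plus 15% FBS; doses: 0.1% DMSO in all compound wells; timing: overnight attachment after seeding, then 72 h compound exposure at 37 °C; detection: CellTiter-Glo luminescence; measure: % viability of median cell-only signal; controls: cell-only wells, no compound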
H69AR growth 86K – proliferation blockers of H69AR lung cancer cells, primary screen, cell-based, human, 86K library. H69AR lung tumor viability, ATP luminescence, 72 h; stronger effect = lower value. viability, % at 10 µM. 85,000 compounds, 6% hits. AID 598, 2007;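 active = viability at or below 40%; inactive = viability above 40%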;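 note: multidrug resistant small cell line overexpressing MRP-1 efflux transporter; 100% = mean luminescence of untreated control wells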
Jurkat tox 60K – cytotoxicity toward Jurkat T cells, primary screen, cytotoxicity control, cell-based, Jurkat E6.1, 60K MLSMR library; 56,000 compounds, 1.2% hits; AID 463, 2006; inhibition, % at 4 µM; Jurkat E6.1 viability, ATP luminescence, 48 h;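 active = inhibition above the mean inhibition of all tested compounds plus 3 SD, cut at about 28% in these data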
HUVEC prolif 384 – inhibitors of HUVEC proliferation, primary screen, cell-based, 384-well | 86,000 compounds, 1.1% hits | CellTiter-Glo luminescence, 72 h; stronger effect = lower value | viability, % at 10 µM (by protocol) | AID 648, 2007;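 active = viability at or below 30%; inactive = viability above 30%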;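 note: 100% = median luminescence of DMSO-only cell control wells on each plate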
Active calls of the source: *; . = not tested or not shown. Sampled rows, rich in hits. Any-hit rate of the full collection: about 6.6%.

SMILES | Lung fibro prol | H69AR growth 86K | Jurkat tox 60K | HUVEC prolif 384
NC(=O)C1CCN(c2nc(C3CC3)nc3c2nnn3Cc2ccccc2Cl)CC1 | 94 | 31* | . | 85
c1nc(N2CCOCC2)c2sc3nc(N4CCOCC4)c4c(c3c2n1)CCCC4 | 100 | 80 | 2 | 88
CCCNC(=O)C1CCN(S(=O)(=O)c2ccc(Br)cc2)CC1 | 104 | 101 | 4 | 96
CCOc1ccccc1C(=O)NC(CO)C(=O)O (centres undefined) | 108 | 100 | . | 98
Cc1nc2sc(C(c3ccc(Cl)cc3)N3CCN(c4ccccc4F)CC3)c(O)n2n1 (centres undefined) | 93 | 95 | -3 | 82
N#CC1=C2SCC(O)(c3ccccc3)N2C(=O)CC1c1ccccc1F (centres undefined) | 60 | 15* | . | 37
Cc1nc(Nc2ccc(F)cc2)[nH]c(=O)c1CCC(C)C | . | 6.7* | 7 | 75
CC(=O)[C@@]1(O)CC[C@H]2[C@@H]3C[C@H](C)C4=CC(=O)CC[C@]4(C)[C@H]3CC[C@@]21C | 87 | 6.9* | . | 94
C=CCN1C(=O)/C(=C/c2ccc(N(C)C)cc2)S/C1=N\c1nnc(CC)s1 | 87 | 26* | . | 63
O=C(CCc1ccccc1)Nc1ccc2c(c1)OCCO2 | 95 | 86 | . | 90
COc1ccc(NC(=O)COn2nnc3ccc(Cl)cc32)cc1OC | 86 | 39* | 1 | 93
Cc1nc([N+](=O)[O-])c(Br)n1CC(=O)c1ccc(Br)cc1 | 25* | -0.4* | . | 33
CCOC(=O)c1ccc(NC(=O)CSc2nccn2C)cc1 | 103 | 105 | 1 | 104
Oc1ccc(CN2CCN(Cc3ccccc3)CC2)c2cccnc12 | 95 | 2.0* | -4 | 106
Cc1ccc(CNC(=O)CN(C)S(=O)(=O)c2cccc3cccnc23)cc1 | 105 | 98 | -2 | 127
O=C(CSc1nnc(Cc2cccs2)n1C1CCCCC1)N1CCCc2ccccc21 | 101 | 34* | 12 | 71
O=C(C#Cc1cccc([N+](=O)[O-])c1)c1ccccc1 | 48* | 2.6* | . | 61
O=C(c1ccccc1)c1ccc2nc(N3CCN(C(=O)c4ccco4)CC3)c3nncn3c2c1 | 89 | 18* | 21 | 70
Cc1cc(C)n(-c2nnc3n2N=C(c2ccccc2)CS3)n1 | 105 | 82 | 8 | 88
COc1cc2c(cc1OC)C(c1cccc(OC)c1OC)CC(=O)N2 (centres undefined) | 89 | 104 | -2 | 89
Cc1cc(N)n2ncc(-c3ccc(F)cc3)c2n1 | 81 | 69 | . | 79
CCOc1cccc(CNCCNC(=O)c2nonc2N)c1 | 99 | 114 | . | 101
Cc1ccc(-n2nc(C(=O)NCc3ccco3)c3c4ccccc4n(C)c3c2=O)cc1 | . | . | 4 | .
CNCC(O)Cn1c(C(F)(F)F)nc2ccccc21 (centres undefined) | 106 | 91 | . | 99
COCCn1c(SCC(=O)NCc2ccc3c(c2)OCO3)nnc1-c1c[nH]c2ccccc12 | 104 | 86 | -3 | 97
SMILES | Lung fibro prol | H69AR growth 86K | Jurkat tox 60K | HUVEC prolif 384
[O-][n+]1c2ccc3nonc3c2nn1-c1ccccc1Cl | 90 | 103 | 3 | 87
CCOC(=O)N1CCC(NC(=O)c2cc3c(-c4cccc(OC)c4)nn(C)c3s2)CC1 | 93 | 10* | 12 | 75
NC(=O)c1ccsc1NC(=O)CSc1ccccc1F | 101 | 98 | 8 | 101
CCOC(=O)c1c(NC(=O)CSc2nnnn2-c2ccc3c(c2)OCCO3)sc(C)c1C | 87 | 36* | -2 | 93
Cc1cc(-c2ccccc2)c(C#N)c(N)n1 | 102 | 82 | . | 94
Cc1ccc(Nc2nc(N)nc(CN3CCN(c4ccccc4F)CC3)n2)cc1 | 95 | 90 | 10 | 75
CCOc1ccc(-c2nc(CSc3nncs3)cs2)cc1OC | 101 | 85 | . | 101
COC(=O)c1ccc2c(=O)n(Cc3ccc4c(c3)OCO4)c(SCC(=O)N3CCCC3)nc2c1 | 119 | 2.5* | . | 88
COc1cc(NC(=O)c2ccccc2Cl)c(OC)cc1NC(=O)CN1CCOCC1 | 113 | 90 | -5 | 101
O=C(CSc1nnnn1C1CC2CCC1C2)Nc1ccnc2ccccc12 (centres undefined) | 92 | 93 | 100* | 43
CCN(CC(=O)NC(c1ccccc1)c1ccccc1)Cc1nc2ccccc2c(=O)[nH]1 | 99 | 53 | . | 88
CCC1SC2=NC(C)=C(C(=O)OCCOC)C(c3ccc(C(=O)OC)cc3)N2C1=O (centres undefined) | 106 | 108 | . | 102
CN(C)c1ccc(O)c2c1CC1CC3[C@@H](N(C)C)C(=O)C(C(N)=O)=C(O)[C@]3(O)C(=O)C1=C2O (some centres undefined) | 84 | 35* | . | 93
Cc1ccc(C)c(N2CCN(C(=O)CCn3c(=S)[nH]c4cc5c(cc4c3=O)OCO5)CC2)c1 | 97 | 73 | . | 80
O=C(c1cn(-c2ccccc2)nc1-c1ccncc1)n1nnc2ccccc21 | . | 8.1* | -3 | 67
Cc1c(C#N)c(N=CN(C)C)c(C(=O)c2ccccc2)n1-c1ccc(Br)cc1 | 82 | 20* | . | 88
Cc1ccc(C)c(-n2c(C)cc(/C=N/NC(=O)c3c(C)nc4cc(C)ccn34)c2C)c1 | 93 | 53 | . | 80
COc1ccc2[nH]c3nc(SCc4nnc(-c5ccc(C)cc5)o4)nnc3c2c1 | 68 | 18* | 2 | 54
COc1ccc(-c2cc(-c3ccccc3O)[nH]n2)cc1OC | 79 | 59 | -2 | 52
CCc1cc(-c2[nH]ncc2-c2ccc3c(c2)OCO3)c(O)cc1O | 71 | 79 | 12 | 9.7*
O=C(CC(=O)c1ccccc1O)c1cccc(F)c1 | . | . | 69* | .
COC(=O)c1ccc(Cl)c(NS(=O)(=O)c2ccc3c(c2)OCCO3)c1 | 82 | 20* | 58* | 61
COc1ccc(-c2cc(-c3ccc(OC)c(OC)c3)n[nH]2)c(O)c1 | 86 | 54 | . | 96
COc1cccc(NC(=O)CN2C(=O)COc3ccc(Cl)cc32)c1 | 100 | 107 | -4 | 94
CN(C)c1ccc(N/C=C/C(=O)c2ccc(F)cc2)cc1 | 99 | 35* | -2 | 48
SMILES | Lung fibro prol | H69AR growth 86K | Jurkat tox 60K | HUVEC prolif 384
Cc1cccn2c(=O)c(C=NCc3ccco3)c(Nc3ccc(Cl)cc3)nc12 | 72 | 23* | 2 | 70
CCSc1sccc1C1C(C#N)=C(N)N(c2cccnc2)C2=C1C(=O)CC(C)(C)C2 (centres undefined) | 97 | 50 | -3 | 92
CC(C)(C)C1CC=C2C(C#N)=C(N)C(C#N)(C#N)C(c3cccs3)C2C1 (centres undefined) | 88 | 65 | . | 2.1*
Cc1ccc(Nc2c(N)c(=O)oc3ccccc23)cc1 | 72 | 13* | . | 67
Cc1cnc(NC(=O)CSc2nc3ccccc3s2)s1 | 106 | 97 | . | 94
O=C(NCc1ccco1)c1cccc(-c2nnc(-c3ccccc3)o2)c1 | 105 | 71 | -4 | 66
CC(C)CCn1c(-c2nonc2N)nc2ccccc21 | 81 | 11* | . | 70
Cc1ccc2[nH]c3c(c2c1)CN(C(=O)CN1c2ccc(F)cc2CCC1C)CC3 (centres undefined) | 95 | 11* | . | 63
CC1=CC(C)(C)Nc2ccc(OC(=O)c3ccco3)cc21 | . | . | 58* | .
N#Cc1c(NC(=O)CSc2ncn(-c3ccccc3)n2)sc2c1CCCC2 | 94 | 88 | -3 | 88
CN=c1scc(C)n1/N=C/c1ccc(O)c(O)c1O | 102 | 86 | . | 98
